# ChEMBL document CHEMBL4513216, “Probing the Open Global Health Chemical Diversity Library for Multistage-Active Starting Points for Next-Generation Antimalarials” (ACS Infect Dis, 2020)
# Test: Toxicity liver stage against HepG2, at 10uM
# Type: cell-based
# Parameters: test concentration 10 uM, cell line HepG2-A16-CD81EGFP
# Details: human, HepG2-A16-CD81EGFP cells; read-out: INHIBITION
# In short: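 Uninfected HepG2-A16-CD81EGFP cells, 3 × 10^3 per well, 1536-well, plated on prespotted compound at 10 μM final, parasite-free screening media added to match infected plates; puromycin 10 μM positive, DMSO 0.5% negative; run in parallel with 48 h PbLuc assay at 37 °C, 5% CO2; viability by CellTiter-Glo luminescence, normalized to controls.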
smiles,measurement,value
Nc1nnc(SCc2cc(=O)n3c4c(sc3n2)CCCC4)[nH]1,cytotoxicity at 10 µM,-4.19%
CC(=O)Nc1ccc(Oc2ccc3c(c2)OCO3)nc1,cytotoxicity at 10 µM,-8.6%
Cc1cc(=O)n2c(n1)SCC2CC(=O)NCc1cc(-c2ccco2)on1 (stereo not given),cytotoxicity at 10 µM,-15.6%
Cn1cc(S(=O)(=O)NCC2CCN(C(=O)Oc3ccccc3)CC2)cn1,cytotoxicity at 10 µM,-8.36%
COc1ccc(C[C@H]2CN(C(=O)CS(C)(=O)=O)CC[C@H]2OC)cc1,cytotoxicity at 10 µM,2.64%
CN1C[C@H](COCC2CC2)[C@H]2CCN(Cc3ccco3)CC[C@H]2C1=O,cytotoxicity at 10 µM,-4.84%
CC(C)n1c(C(=O)N2CCCC2)nc2c1CCN(c1ncccn1)C2,cytotoxicity at 10 µM,-6.72%
CC(=O)N1CCC(c2cc3c(ncn3C)c(-c3cnn(C)c3)n2)CC1,cytotoxicity at 10 µM,0.472%
CN(C)C(=O)COCC1C[C@@H]2OCCN(Cc3ccco3)[C@H]2C1 (stereo not given in full),cytotoxicity at 10 µM,11.9%
O=C(COc1coc(CN2CCSCC2)cc1=O)c1ccccc1,cytotoxicity at 10 µM,9.21%
CCc1noc(-c2ccc(SCC(=O)O)nc2)n1,cytotoxicity at 10 µM,-10.9%
CCn1c(=O)c2sccc2n(CC(=O)Nc2cccc(Cl)c2)c1=O,cytotoxicity at 10 µM,0.115%
O=c1[nH]nc2c(N3CCC(NC4CCOCC4)CC3)nccn12,cytotoxicity at 10 µM,7.19%
Cn1c(=O)c2c(n3ncnc13)NC(=O)CC2c1cccc(Br)c1 (stereo not given),cytotoxicity at 10 µM,7.83%
CC(=O)N1CCC2(CC1)CC(Oc1ccccc1)CO2 (stereo not given),cytotoxicity at 10 µM,-8.77%
O=C(c1n[nH]cc1Br)N1CCOCC1,cytotoxicity at 10 µM,5.31%
Cc1nc(N2CCN(C(=O)c3ccncc3)CC2)c2c(n1)c(C)nn2C,cytotoxicity at 10 µM,10.3%
CC(NC(=O)c1ccc(F)cc1F)c1cnn(C)c1 (stereo not given),cytotoxicity at 10 µM,3.68%
CCn1c(NCc2ccccc2)nc2c(C)nn(C)c2c1=O,cytotoxicity at 10 µM,10.6%
CN1CCN(c2nsc(-c3ccccc3)c2C#N)CC1,cytotoxicity at 10 µM,1.28%
CSCc1cccc(S(=O)(=O)N2CCCC2)c1,cytotoxicity at 10 µM,8.49%
COc1c(Br)c(C(=O)NC2CC2)nn1C,cytotoxicity at 10 µM,3.18%
O=C(NCc1ccnc(C2CCCOC2)n1)c1cccs1 (stereo not given),cytotoxicity at 10 µM,0.44%
c1ccc(CN2CCCC(c3nccnc3-n3ccnc3)C2)cc1 (stereo not given),cytotoxicity at 10 µM,-4.56%
Cc1ccc(-c2nnc(SCC(=O)O)n2-c2ccc(C)cc2)cc1,cytotoxicity at 10 µM,-3.53%
CC(=O)N1CCC(Cc2cnc(-c3c(C)nn(C)c3C)cn2)C1 (stereo not given),cytotoxicity at 10 µM,-7.31%
CCN(CC)CCNc1ncc(-c2cc(C)no2)c(-c2ccoc2C)n1,cytotoxicity at 10 µM,-4.94%
CC1c2cc(F)ccc2CCN1C(=O)c1[nH]c(=O)[nH]c(=O)c1N (stereo not given),cytotoxicity at 10 µM,7.78%
CN(Cc1ccc(C#N)cc1)C(=O)c1ccn(C)c(=O)c1,cytotoxicity at 10 µM,-2.81%
Cc1ccccc1CC(=O)NCCNc1nccc(C(F)(F)F)n1,cytotoxicity at 10 µM,7.64%
CN(C)C(=O)c1cccc(Nc2cnn(C)c2)c1,cytotoxicity at 10 µM,5.42%
COc1ccc(Cl)cc1NCC(=O)N(Cc1ccncc1)C1CC1,cytotoxicity at 10 µM,13.7%
CN(Cc1ccco1)C(=O)CN1C(=O)c2ccccc2C1=O,cytotoxicity at 10 µM,-2.96%
CC(C)c1noc(CN2CCN(C(=O)OC(C)(C)C)C(C)C2)n1 (stereo not given),cytotoxicity at 10 µM,2.24%
CC(NC(=O)CCc1nc(-c2nnc[nH]2)no1)c1ccc(F)cc1F (stereo not given),cytotoxicity at 10 µM,-2.05%
CC(C)COC(=O)N1CCCN(C(=O)c2ccnc(N(C)C)c2)CC1,cytotoxicity at 10 µM,-15.1%
Cc1ccc(-c2ccc(C(=O)NCCC(=O)N(C)C)c(F)c2)cc1,cytotoxicity at 10 µM,-0.0916%
NC(=O)C(CNC(=O)CCc1ccccc1)Cc1ccc(F)cc1 (stereo not given),cytotoxicity at 10 µM,6.62%
CCn1ccnc1CN1CCN(Cc2cccnc2)CC1C (stereo not given),cytotoxicity at 10 µM,-0.191%
CCOC(C)C(=O)N(C)C1CCN(c2ccc(OC)cc2)CC1 (stereo not given),cytotoxicity at 10 µM,-1.57%
COc1ccc(NC(C)c2ccc(C#N)cc2)cc1N1CCCC1=O (stereo not given),cytotoxicity at 10 µM,-7.43%
Cc1ccc(CN(C(=O)C(C)NC(N)=O)C2CC2)cc1C (stereo not given),cytotoxicity at 10 µM,7.47%
Cc1n[nH]c(C2CN(C(=O)c3cc(C)sc3C)CCO2)n1 (stereo not given),cytotoxicity at 10 µM,3.35%
CNC(=O)c1sc(C2CCCC2)nc1C,cytotoxicity at 10 µM,13.1%
CCc1nsc(N2CCCN(C(=O)c3ccc(OC)cc3)CC2)n1,cytotoxicity at 10 µM,4.05%
O=C(NCCn1ccnc1)NCc1ccc(N2CCCCCC2)nc1,cytotoxicity at 10 µM,19%
CC(C)(C)S(=O)(=O)c1ccc(N2CCC(n3cncn3)CC2)cn1,cytotoxicity at 10 µM,3.94%
COCCCC(=O)N(C)c1ccc(F)c(Cl)c1,cytotoxicity at 10 µM,-0.577%
Cc1nc(COc2ccc(N(C)S(C)(=O)=O)cc2)sc1C,cytotoxicity at 10 µM,-2.75%
Cc1cc(CN(C)C(=O)C2CCCN(C(=O)c3ccc(Cl)cc3)C2)no1 (stereo not given),cytotoxicity at 10 µM,-15.6%
COCCN1CCc2ncnc(N(C)C)c2CC1,cytotoxicity at 10 µM,-0.025%
CC(C)N(C)Cc1cc(=O)n2c(n1)CN(C(=O)c1cnccn1)CCC2,cytotoxicity at 10 µM,-3.02%
O=C(c1ccnnc1)N1CCC2(CC1)CN(c1ccccn1)CCO2,cytotoxicity at 10 µM,-81.5%
Cc1cc(C(=O)N2CC[C@@H]3CN(c4ncccn4)CCO[C@@H]3C2)c(C)o1,cytotoxicity at 10 µM,3.52%
Cn1nnc2c1CCN(Cc1ccccc1)C2COCC1CC1 (stereo not given),cytotoxicity at 10 µM,3.24%
O=C(C1CCOC1)N1C[C@H]2CN(Cc3ccccn3)C[C@H]2C1 (stereo not given in full),cytotoxicity at 10 µM,1.03%
CCN1CC2(CCC1=O)CCN(Cc1cccc(C#N)c1)CC2,cytotoxicity at 10 µM,-1.1%
CSCCCNC(=O)C(c1ccccc1C)N(C)C (stereo not given),cytotoxicity at 10 µM,4.68%
CN1CC2(CCN(Cc3cc(Cl)ccc3OCC(=O)O)CC2)OC1=O,cytotoxicity at 10 µM,1.6%
CCN(C)C(=O)Cn1c(-c2ccco2)nn(-c2ccccc2OC)c1=O,cytotoxicity at 10 µM,0.832%
COc1cccc(Cn2ncnc2CNC(C)=O)c1,cytotoxicity at 10 µM,0.15%
COc1ccc(Cc2ncc3c(n2)CN(C(=O)CCO)C3)cc1,cytotoxicity at 10 µM,2.37%
O=C(CCc1cc2n(n1)CCN(Cc1ccncc1)C2)N1CCCC1,cytotoxicity at 10 µM,-7.97%
CC(C)CN1CCc2[nH]cnc2C12CCN(C(=O)c1ccc[nH]1)CC2,cytotoxicity at 10 µM,14.7%
Cc1nc(C2CCNCC2)cc(N(C)Cc2cc3cc(F)ccc3[nH]2)n1,cytotoxicity at 10 µM,-10.7%
CCN1CCC[C@@H]1CNC(=O)c1cc(COc2ccccc2)[nH]n1,cytotoxicity at 10 µM,0.635%
Cc1ccc(C)c2c(O)cc(CNCCNC(=O)C(C)C)nc12,cytotoxicity at 10 µM,-8.14%
CCNc1ncc(C(=O)NC(c2ccccc2)c2ccco2)cn1 (stereo not given),cytotoxicity at 10 µM,5.94%
CC(C)CN1CCc2[nH]cnc2C12CCN(C(=O)c1cncn1C)CC2,cytotoxicity at 10 µM,-8.1%
Cc1cc(=O)[nH]c(=O)n1-c1ccccc1Br,cytotoxicity at 10 µM,7.89%
Cn1c(N2CCOCC2)nc2cc(C(=O)N[C@@H]3CC[C@@H](N)C3)ccc21,cytotoxicity at 10 µM,-1.07%
CSc1ccccc1C(C(=O)O)N1CCN(Cc2ccccn2)CC1 (stereo not given),cytotoxicity at 10 µM,-36.2%
Cc1nc(CN2CCCC(CCc3ccc(F)cc3F)C2)c[nH]1 (stereo not given),cytotoxicity at 10 µM,-9.67%
CC(CN1CCOCC1)NCC1CCN(c2cnn(C)c(=O)c2)CC1 (stereo not given),cytotoxicity at 10 µM,-9.93%
CC(C)c1cc(N2CCC(CCC(=O)NC3CC3)CC2)n2nccc2n1,cytotoxicity at 10 µM,-9.12%
CC(=O)N1CCCCC1c1nc2c(c(N3CCCCC3)n1)CN(C)CC2 (stereo not given),cytotoxicity at 10 µM,-0.0788%
CCN1CCN(C2CCN(CCOc3ccc(F)cc3)CC2)C1=O,cytotoxicity at 10 µM,-5.38%
O=C(Cc1cccc(F)c1)NCCNCc1cccnc1,cytotoxicity at 10 µM,-1.56%
CC(=O)NC(C)C(=O)NCc1ccc(N2CCNC(=O)C2)cc1 (stereo not given),cytotoxicity at 10 µM,2.03%
CC(C)(C)N1CCN(C(=O)Nc2cc(C(F)(F)F)c[nH]c2=O)CC1,cytotoxicity at 10 µM,5.08%
Cc1nnc(NC(=O)NCc2ccc(N3CCC(C)CC3)nc2)s1,cytotoxicity at 10 µM,-1.36%
CC(C)c1nccn1C1CCCN(C(=O)CCc2cnn(C)c2)C1 (stereo not given),cytotoxicity at 10 µM,-1.58%
O=C(CN1CCc2cncnc2C1)NCCOc1cccc(Cl)c1,cytotoxicity at 10 µM,-6.88%
c1ccc(-n2nnnc2CNCC2CCCN2c2cccnn2)cc1 (stereo not given),cytotoxicity at 10 µM,-4.14%
Cc1nc2cc(C(=O)N3CCCC(n4ccnc4)C3)ccc2n1C (stereo not given),cytotoxicity at 10 µM,-8.44%
c1ccc(COc2cccc(CNC3CCc4ncnn4C3)c2)cc1 (stereo not given),cytotoxicity at 10 µM,-13.7%
Cc1cnn(C2CCCN(C(=O)c3ccc(-n4ccnc4)cc3)C2)c1 (stereo not given),cytotoxicity at 10 µM,-1.14%
CCc1nc(CN2CCCC(Cn3nc(C)nc3C)C2)no1 (stereo not given),cytotoxicity at 10 µM,-2.68%
CC(=O)NCC1CCN(c2cc(C)nc(-c3ccncc3)n2)CC1,cytotoxicity at 10 µM,-1.36%
Cc1cn2c(n1)CCC(NC(=O)CCn1cncn1)C2 (stereo not given),cytotoxicity at 10 µM,-5.72%
CC(C)(C)NC(=O)NC(=O)CNC(C)(C)c1ccc2c(c1)OCCO2,cytotoxicity at 10 µM,-8.72%
Cc1nc(CNC(=O)NCCc2ccc(N(C)C)cc2)cs1,cytotoxicity at 10 µM,-11.6%
Cc1csc(C2CCCN(C(=O)c3cnc[nH]3)C2)n1 (stereo not given),cytotoxicity at 10 µM,-10.7%
CC(C)c1nc2n(n1)CC(NCc1nnc(-c3ccco3)o1)CC2 (stereo not given),cytotoxicity at 10 µM,-9.78%
CCOC(=O)[C@]12CCCN(Cc3cccs3)C[C@H]1CN(CCOC)C2,cytotoxicity at 10 µM,5.13%
Fc1ccc(N2CCC3(CC2)CC(OCc2cccnc2)CO3)cc1 (stereo not given),cytotoxicity at 10 µM,9.81%
c1csc(CN2Cc3nc(CN4CCCC4)oc3C2)c1,cytotoxicity at 10 µM,4.59%
COCCCN1CCCC12CCN(Cc1cccnc1OC)CC2,cytotoxicity at 10 µM,11.8%
Cn1ccnc1CN1CCC2(CC(=O)N(c3cncnc3)C2)C1 (stereo not given),cytotoxicity at 10 µM,-0.799%
COCC(=O)N1CC[C@@H]2O[C@H](COCc3ccncc3)CC[C@@H]21,cytotoxicity at 10 µM,2.6%
CS(=O)(=O)N1C[C@H]2CCCN(Cc3nccs3)[C@H]2C1,cytotoxicity at 10 µM,-1.65%
CCN(C)c1ncc2c(c1C(=O)O)CCN(C1CCOC1)C2 (stereo not given),cytotoxicity at 10 µM,11.5%
c1cncc(CN2CC[C@H]3O[C@@H](COCC4CCOCC4)CC[C@H]32)c1,cytotoxicity at 10 µM,-73.5%
O=C1CC(c2ccncc2)C2(CCN(C(=O)c3ccc[nH]3)CC2)N1 (stereo not given),cytotoxicity at 10 µM,3.78%
c1cncc(-c2nnn3c2COCC(CNC2CCOCC2)C3)c1 (stereo not given),cytotoxicity at 10 µM,-77%
CCc1cnc(N2CC[C@H]3[C@@H]2CCC(=O)N3c2ccccc2)nc1,cytotoxicity at 10 µM,-6.18%
COCC1Cn2nnc(-c3cnn(C)c3)c2CN1Cc1ccsc1 (stereo not given),cytotoxicity at 10 µM,2.11%
COCCN1C(=O)C[C@H]2[C@H]1CCN2Cc1cccc(C#N)c1,cytotoxicity at 10 µM,2.55%
c1c(CN2CCCC2)nc2n1CCNC2,cytotoxicity at 10 µM,9.94%
CN(C)C(=O)[C@H]1C[C@H]2CN(S(=O)(=O)c3ccccc3)C[C@@H]1O2,cytotoxicity at 10 µM,-83.1%
